Assay results: PMC7985749 (CNS Drugs, 2021)

Tests used:
[1] = Adverse events / TEAEs, MAD cohort; format: in vivo, human; conditions: MAD
KDM1A = KDM1A (Homo sapiens, UniProt O60341); assay: Chemoprobe-based KDM1A target engagement in PBMCs; format: in vivo
[2] = Neuropsychological assessments; format: in vivo, human; conditions: SAD, MAD, or CSF cohorts
Outline: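 Tests were VAS, LSEQ, WCST and Sternberg, run within the neurological evaluation. The trial was single-centre, randomized, double-blind and placebo-controlled in healthy volunteers. Dosing was oral: single doses of 0.2–4 mg (young males), 5 daily doses of 0.2–4 mg/day (young males and females), or 2.5 mg/day for 5 days (older adults). Assessments followed the scheduled timepoints.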

[3] = Plasma pharmacokinetics, multiple ascending dose; format: in vivo, human; conditions: for Tmax / AUC(0-t) / Cmax / half-life: human, plasma, oral; for AUC(0-t) / Cmax / half-life: mean (CV %); for half-life: t½, 5 days

With `Nc1nnc(CN[C@@H]2C[C@H]2c2ccc(OCc3ccccc3)cc2)o1` [vafidemstat] the “Number of TEAEs (% of total TEAEs): Total” value ([1]; 0.2 mg/day, n = 6) was 10 (16.4) n (%), the “Number of TEAEs (% of total TEAEs): Apathy” value ([1]; 0.6 mg/day, n = 6) was 1 (1.6) n (%) and the “Number of TEAEs (% of total TEAEs): Asthenia” value ([1]; 0.6 mg/day, n = 6) was 1 (1.6) n (%). The “Number of TEAEs (% of total TEAEs): Blunted affect” value ([1]; 0.6 mg/day, n = 6) was 2 (3.3) n (%), the “Number of TEAEs (% of total TEAEs): Daydreaming” value ([1]; 0.6 mg/day, n = 6) was 1 (1.6) n (%) and the “Number of TEAEs (% of total TEAEs): Dyspepsia” value ([1]; 0.6 mg/day, n = 6) was 1 (1.6) n (%). For the same molecule, the “Number of TEAEs (% of total TEAEs): Euphoric mood” value ([1]; 0.6 mg/day, n = 6) was 1 (1.6) n (%), the “Number of TEAEs (% of total TEAEs): Feeling drunk” value ([1]; 0.6 mg/day, n = 6) was 1 (1.6) n (%) and the “Number of TEAEs (% of total TEAEs): Headache” value ([1]; 0.6 mg/day, n = 6) was 1 (1.6) n (%). For the same molecule, the “Number of TEAEs (% of total TEAEs): Somnolence” value ([1]; 0.6 mg/day, n = 6) was 2 (3.3) n (%), the “Number of TEAEs (% of total TEAEs): Total” value ([1]; 0.6 mg/day, n = 6) was 11 (18.0) n (%) and the “Number of TEAEs (% of total TEAEs): Asthenia” value ([1]; 1.0 mg/day, n = 6) was 1 (1.6) n (%). For the same molecule, the “Number of TEAEs (% of total TEAEs): Constipation” value ([1]; 1.0 mg/day, n = 6) was 1 (1.6) n (%), the “Number of TEAEs (% of total TEAEs): Dizziness postural” value ([1]; 1.0 mg/day, n = 6) was 1 (1.6) n (%) and the “Number of TEAEs (% of total TEAEs): Dry mouth” value ([1]; 1.0 mg/day, n = 6) was 4 (6.5) n (%). For the same molecule, the “Number of TEAEs (% of total TEAEs): Feeling cold” value ([1]; 1.0 mg/day, n = 6) was 3 (4.9) n (%), the “Number of TEAEs (% of total TEAEs): Headache” value ([1]; 1.0 mg/day, n = 6) was 2 (3.3) n (%) and the “Number of TEAEs (% of total TEAEs): Nasopharyngitis” value ([1]; 1.0 mg/day, n = 6) was 1 (1.6) n (%). For the same molecule, the “Number of TEAEs (% of total TEAEs): Total” value ([1]; 1.0 mg/day, n = 6) was 13 (21.3) n (%), the “Number of TEAEs (% of total TEAEs): Dry mouth” value ([1]; 1.5 mg/day, n = 6) was 3 (4.9) n (%) and the “Number of TEAEs (% of total TEAEs): Headache” value ([1]; 1.5 mg/day, n = 6) was 2 (3.3) n (%). The “Number of TEAEs (% of total TEAEs): Salivary hypersecretion” value ([1]; 1.5 mg/day, n = 6) was 1 (1.6) n (%), the “Number of TEAEs (% of total TEAEs): Somnolence” value ([1]; 1.5 mg/day, n = 6) was 1 (1.6) n (%) and the “Number of TEAEs (% of total TEAEs): Total” value ([1]; 1.5 mg/day, n = 6) was 7 (11.5) n (%). For the same molecule, the “Number of TEAEs (% of total TEAEs): Dry mouth” value ([1]; 2.5 mg/day, n = 6) was 1 (1.6) n (%), the “Number of TEAEs (% of total TEAEs): Total” value ([1]; 2.5 mg/day, n = 6) was 1 (1.6) n (%) and the “Number of TEAEs (% of total TEAEs): Headache” value ([1]; 4.0 mg/day, n = 3) was 2 (3.3) n (%). The “Number of TEAEs (% of total TEAEs): Total” value ([1]; 4.0 mg/day, n = 3) was 2 (3.3) n (%), the “Maximum KDM1A TE values” (KDM1A; MAD, at 108 h after first dose (12 h after last dose), PBMCs) was “up to 90%” and the “KDM1A binding in PBMCs” value (KDM1A; SAD and MAD) was “dose-dependent manner”. The “Maximum KDM1A TE” value (KDM1A; SAD cohorts, 4 mg, at 12 h, PBMCs) was “around 80%”, the “KDM1A TE peak versus plasma exposure” value (KDM1A; at Cmax,ss of ~ 30 ng/mL and AUCss of ~ 500 ng·h/mL) was ~ 90% and the “KDM1A TE” value (KDM1A; older adult population, evaluable sample from a single individual) was 85.6%. For the same molecule, the “Sleeping or awakening patterns (LSEQ)” value [2] was “did not disrupt sleeping or awakening patterns”, the “Somnolence and potential for abuse (VAS)” value [2] was “did not provoke somnolence or reveal a potential for abuse” and the “WCST or Sternberg test” value ([2]; any dose level or parameter) was “No significant differences”. For the same molecule, the “Pharmacokinetic profiles, young versus older adult populations” value ([3]; 2.5 mg/day) was “did not differ significantly”, the Tmax ([3]; both, 0.2 mg/day) was 5.1 h and the AUC(0-t) ([3]; both, 0.2 mg/day, AUC0–t (D1), MAD 0.2 mg/day, day 1, young) was 18.7 ng·h/mL. For the same molecule, the AUC(0-t) ([3]; both, 0.2 mg/day, AUC0–t,ss (D5), MAD 0.2 mg/day, day 5, young) was 37.7 ng·h/mL, the Cmax ([3]; both, 0.2 mg/day, Cmax (D1), MAD 0.2 mg/day, day 1, young) was 1.28 ng/mL and the Cmax ([3]; both, 0.2 mg/day, Cmax,ss (D5), MAD 0.2 mg/day, day 5, young) was 2.32 ng/mL. It also gave a half-life ([3]; both, 0.2 mg/day, MAD 0.2 mg/day, young) of 22 h, a Tmax ([3]; both, 0.6 mg/day) of 2.25 h and an AUC(0-t) ([3]; both, 0.6 mg/day, AUC0–t (D1), MAD 0.6 mg/day, day 1, young) of 50.6 ng·h/mL. It also gave an AUC(0-t) ([3]; both, 0.6 mg/day, AUC0–t,ss (D5), MAD 0.6 mg/day, day 5, young) of 114 ng·h/mL, a Cmax ([3]; both, 0.6 mg/day, Cmax (D1), MAD 0.6 mg/day, day 1, young) of 3.69 ng/mL and a Cmax ([3]; both, 0.6 mg/day, Cmax,ss (D5), MAD 0.6 mg/day, day 5, young) of 7.65 ng/mL. The half-life ([3]; both, 0.6 mg/day, MAD 0.6 mg/day, young) was 22 h, the Tmax ([3]; both, 1 mg/day) was 1.83 h and the Tmax ([3]; both, 1.5 mg/day) was 1.17 h. It also gave an AUC(0-t) ([3]; both, 1.5 mg/day, AUC0–t (D1), MAD 1.5 mg/day, day 1, young) of 138 ng·h/mL, an AUC(0-t) ([3]; both, 1.5 mg/day, AUC0–t,ss (D5), MAD 1.5 mg/day, day 5, young) of 299 ng·h/mL and a Cmax ([3]; both, 1.5 mg/day, Cmax (D1), MAD 1.5 mg/day, day 1, young) of 11.3 ng/mL. The Cmax ([3]; both, 1.5 mg/day, Cmax,ss (D5), MAD 1.5 mg/day, day 5, young) was 23.6 ng/mL, the half-life ([3]; both, 1.5 mg/day, MAD 1.5 mg/day, young) was 22 h and the Tmax ([3]; both, 2.5 mg/day) was 2.17 h. For the same molecule, the AUC(0-t) ([3]; both, 2.5 mg/day, AUC0–t (D1), MAD 2.5 mg/day, day 1, young) was 292 ng·h/mL, the AUC(0-t) ([3]; both, 2.5 mg/day, AUC0–t,ss (D5), MAD 2.5 mg/day, day 5, young) was 634 ng·h/mL and the AUC(0-t) ([3]; both, 2.5 mg/day, AUC0–t,ss (D5), MAD older adult 2.5 mg/day, day 5) was 442 ng·h/mL. For the same molecule, the Cmax ([3]; both, 2.5 mg/day, Cmax (D1), MAD 2.5 mg/day, day 1, young) was 26.6 ng/mL, the Cmax ([3]; both, 2.5 mg/day, Cmax,ss (D5), MAD 2.5 mg/day, day 5, young) was 49.9 ng/mL and the half-life ([3]; both, 2.5 mg/day, MAD 2.5 mg/day, young) was 22 h. For the same molecule, the half-life ([3]; both, 2.5 mg/day, MAD older adult 2.5 mg/day) was 23 h, the Tmax ([3]; both, 4 mg/day) was 1.33 h and the AUC(0-t) ([3]; both, 4 mg/day, AUC0–t (D1), MAD 4.0 mg/day, day 1, young) was 564 ng·h/mL. It also gave an AUC(0-t) ([3]; both, 4 mg/day, AUC0–t,ss (D5), MAD 4.0 mg/day, day 5, young) of 994 ng·h/mL, a Cmax ([3]; both, 4 mg/day, Cmax (D1), MAD 4.0 mg/day, day 1, young) of 56 ng/mL and a Cmax ([3]; both, 4 mg/day, Cmax,ss (D5), MAD 4.0 mg/day, day 5, young) of 110 ng/mL. It also gave a half-life ([3]; both, 4 mg/day, MAD 4.0 mg/day, young) of 20 h, a Tmax ([3]; 2.5 mg/day) of 2.33 h and an AUC(0-t) ([3]; 2.5 mg/day, AUC0–t (D1), MAD older adult 2.5 mg/day, day 1) of 258 ng·h/mL. The Cmax ([3]; 2.5 mg/day, Cmax (D1), MAD older adult 2.5 mg/day, day 1) was 24.3 ng/mL and the Cmax ([3]; 2.5 mg/day, Cmax,ss (D5), MAD older adult 2.5 mg/day, day 5) was 41 ng/mL.
